Measurements: ChEMBL document CHEMBL1139413, “Discovery of the first potent and orally efficacious agonist of the orphan G-protein coupled receptor 119” (J Med Chem, 2008)
Values joined by “and” are separate entries in the source; they are usually repeats but may differ in a detail not shown here. Equal values may be shown once. Active and inactive are the calls of the source. The rule behind the calls is not given here.

Key:
[1] = biological target: T1, Glucose-dependent insulinotropic receptor (Homo sapiens, UniProt Q8TDV5); test: Inverse agonist activity at GPR119 expressed in HEK293 cells assessed as cAMP level by flash plate assay; type: functional, cell-based
T1 sequence (Q8TDV5 whole entry): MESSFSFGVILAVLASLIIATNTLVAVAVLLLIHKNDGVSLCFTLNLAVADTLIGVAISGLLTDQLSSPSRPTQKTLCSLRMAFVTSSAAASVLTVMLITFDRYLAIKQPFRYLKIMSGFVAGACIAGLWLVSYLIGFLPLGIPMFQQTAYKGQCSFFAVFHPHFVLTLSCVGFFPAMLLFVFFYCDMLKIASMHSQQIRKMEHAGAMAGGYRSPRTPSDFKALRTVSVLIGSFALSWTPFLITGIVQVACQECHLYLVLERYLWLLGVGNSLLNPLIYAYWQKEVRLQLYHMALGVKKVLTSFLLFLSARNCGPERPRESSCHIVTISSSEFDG
Outline: (§1)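 HEK293 cells transiently transfected with GPR119; crude plasma membranes prepared 48 h post-transfection. Membrane adenylyl cyclase read by FlashPlate cAMP kit: 15 µg membrane protein, 60 min at room temperature in 20 mM HEPES pH 7.4 with 10 µM GTP, 0.1 mM ATP, 500 µM IBMX, 10 mM phosphocreatine, creatine phosphokinase. cAMP from on-plate standard curve; usually n = 1 or 2.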

[2] = biological target: T1, Glucose-dependent insulinotropic receptor; test: Agonist activity at […] transfected in Xenopus dermal melanophore assessed as dispersion of melatonin-induced pigmentation; type: functional
Outline: (§2)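 Cultured Xenopus dermal melanophores transiently transfected with GPR119 plasmid, plated in 384-well format. At 48 h post-transfection, pigment aggregated with melatonin (10nM, 1 h), then compounds applied for 1 h. Pigment dispersion read as absorbance (light transmission) to build concentration-response curves; EC50 with log SD, number of determinations given.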

[3] = biological target: T2, Glucose-dependent insulinotropic receptor (Mus musculus) (UniProt Q7TQP3); test: Agonist activity at mouse GPR119 transfected in Xenopus dermal melanophore assessed as dispersion of melatonin-induced pigmentation; type: functional; outline: as §2
T2 sequence (whole entry): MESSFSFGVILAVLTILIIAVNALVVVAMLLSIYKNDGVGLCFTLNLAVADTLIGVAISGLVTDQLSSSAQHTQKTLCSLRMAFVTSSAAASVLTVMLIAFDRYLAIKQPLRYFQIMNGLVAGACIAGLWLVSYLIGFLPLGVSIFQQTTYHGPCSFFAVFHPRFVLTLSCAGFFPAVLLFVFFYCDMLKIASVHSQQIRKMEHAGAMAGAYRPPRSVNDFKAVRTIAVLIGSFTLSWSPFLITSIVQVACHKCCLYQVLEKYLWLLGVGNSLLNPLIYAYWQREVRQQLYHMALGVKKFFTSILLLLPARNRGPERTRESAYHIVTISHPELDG

[4] = Inhibition of cytochrome
[5] = AUC in C57BL/6J mouse at 10 mg/kg, po; type: ADME, organism-based; set-up: dose 10 mg/kg, route oral; conditions: plasma
Outline: (§3)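 Mouse oral PK: C57/bl6J mice given a single 10 mg/kg po dose; plasma exposure profile used to derive tmax, Cmax, AUC (area under exposure curve) and terminal t1/2. No iv arm run in mouse.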

[6] = AUC in Sprague-Dawley rat at 10 mg/kg, po; type: ADME, organism-based; set-up: dose 10 mg/kg, route oral; conditions: plasma
Outline: (§4)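 Rat oral PK: single 10 mg/kg po dose; plasma tmax, Cmax, AUC, terminal t1/2 determined, with oral bioavailability (%F) also reported.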

[7] = Oral bioavailability in Sprague-Dawley rat at 10 mg/kg; type: ADME, organism-based; conditions: in vivo; outline: as §4
[8] = species on record: Canis lupus familiaris; test: Agonist activity at dog GPR119 transfected in Xenopus dermal melanophore assessed as dispersion of melatonin-induced pigmentation; type: functional; outline: as §2
[9] = species on record: Mus musculus; test: Increase in glucose dependent insulin release in diabetic KK/ay mouse by oral glucose tolerance test; type: functional, organism-based
[10] = species on record: Macaca fascicularis; test: Agonist activity at cynomolgus monkey GPR119 transfected in Xenopus dermal melanophore assessed as dispersion of melatonin-induced pigmentation; type: functional; outline: as §2
[11] = biological target: Voltage-gated inwardly rectifying potassium channel KCNH2 (Homo sapiens, UniProt Q12809); test: Inhibition of hERG upto 10 uM by patch clamp assay; type: toxicity
Outline: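 hERG channel current measured by patch clamp, compound tested up to 10 µM.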

[12] = Cmax in Sprague-Dawley rat at 10 mg/kg, po; type: ADME, organism-based; set-up: dose 10 mg/kg, route oral; conditions: in vivo; outline: as §4
[13] = Cmax in C57BL/6J mouse at 10 mg/kg, po; type: ADME, organism-based; set-up: dose 10 mg/kg, route oral; conditions: in vivo; outline: as §3
[14] = Tmax in C57BL/6J mouse at 10 mg/kg, po; type: ADME, organism-based; set-up: dose 10 mg/kg, route oral; conditions: in vivo; outline: as §3
[15] = biological target: T3, Glucose-dependent insulinotropic receptor (Rattus norvegicus) (UniProt Q7TQN8); test: Agonist activity at rat GPR119 transfected in Xenopus dermal melanophore assessed as dispersion of melatonin-induced pigmentation; type: functional; outline: as §2
T3 sequence (whole entry): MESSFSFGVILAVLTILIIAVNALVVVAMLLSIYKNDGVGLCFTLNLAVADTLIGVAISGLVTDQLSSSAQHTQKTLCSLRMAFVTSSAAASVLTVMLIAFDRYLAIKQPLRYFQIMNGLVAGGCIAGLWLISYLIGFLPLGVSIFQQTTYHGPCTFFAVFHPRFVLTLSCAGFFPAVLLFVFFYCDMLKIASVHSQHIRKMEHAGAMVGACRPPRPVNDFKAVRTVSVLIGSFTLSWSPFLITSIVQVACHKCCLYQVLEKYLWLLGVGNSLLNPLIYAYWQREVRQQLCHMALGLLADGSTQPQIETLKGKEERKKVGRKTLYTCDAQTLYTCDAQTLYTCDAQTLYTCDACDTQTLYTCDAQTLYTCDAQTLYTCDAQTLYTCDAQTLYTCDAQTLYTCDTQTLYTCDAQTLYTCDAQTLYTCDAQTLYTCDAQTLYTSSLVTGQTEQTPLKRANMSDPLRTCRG

[16] = test system: Rattus norvegicus; test: Effect on glucose excursion in Sprague-Dawley rat at 30 mg/kg, po by oral glucose tolerance test; type: functional, organism-based; set-up: dose 30 mg/kg
[17] = test system: Mus musculus; test: Increase in glucose dependent insulin release in GPR119 deficient C57BL/6J mouse at 20 mg/kg, po by oral glucose tolerance test; type: functional, organism-based; set-up: dose 20 mg/kg
[18] = test system: Mus musculus; test: Increase in glucose dependent insulin release in wild type C57BL/6J mouse at 20 mg/kg, po by oral glucose tolerance test; type: functional, organism-based; set-up: dose 20 mg/kg
[19] = Half life in C57BL/6J mouse at 10 mg/kg, po; type: ADME, organism-based; set-up: dose 10 mg/kg, route oral; conditions: in vivo; outline: as §3
[20] = Half life in Sprague-Dawley rat at 10 mg/kg, po; type: ADME, organism-based; set-up: dose 10 mg/kg, route oral; conditions: in vivo; outline: as §4
[21] = Agonist activity at GPR119 in hamster HIT-T15 cells stimulation of assessed as cAMP production; type: functional, cell-based; conditions: Cricetinae
[22] = Tmax in Sprague-Dawley rat at 10 mg/kg, po; type: ADME, organism-based; set-up: dose 10 mg/kg, route oral; conditions: in vivo; outline: as §4
[23] = biological target: T1, Glucose-dependent insulinotropic receptor; test: Agonist activity at GPR119 expressed in HEK293 cells assessed as cAMP level by flash plate assay; type: functional, cell-based; outline: as §1

Sequence of Voltage-gated inwardly rectifying potassium channel KCNH2 (Q12809 whole entry): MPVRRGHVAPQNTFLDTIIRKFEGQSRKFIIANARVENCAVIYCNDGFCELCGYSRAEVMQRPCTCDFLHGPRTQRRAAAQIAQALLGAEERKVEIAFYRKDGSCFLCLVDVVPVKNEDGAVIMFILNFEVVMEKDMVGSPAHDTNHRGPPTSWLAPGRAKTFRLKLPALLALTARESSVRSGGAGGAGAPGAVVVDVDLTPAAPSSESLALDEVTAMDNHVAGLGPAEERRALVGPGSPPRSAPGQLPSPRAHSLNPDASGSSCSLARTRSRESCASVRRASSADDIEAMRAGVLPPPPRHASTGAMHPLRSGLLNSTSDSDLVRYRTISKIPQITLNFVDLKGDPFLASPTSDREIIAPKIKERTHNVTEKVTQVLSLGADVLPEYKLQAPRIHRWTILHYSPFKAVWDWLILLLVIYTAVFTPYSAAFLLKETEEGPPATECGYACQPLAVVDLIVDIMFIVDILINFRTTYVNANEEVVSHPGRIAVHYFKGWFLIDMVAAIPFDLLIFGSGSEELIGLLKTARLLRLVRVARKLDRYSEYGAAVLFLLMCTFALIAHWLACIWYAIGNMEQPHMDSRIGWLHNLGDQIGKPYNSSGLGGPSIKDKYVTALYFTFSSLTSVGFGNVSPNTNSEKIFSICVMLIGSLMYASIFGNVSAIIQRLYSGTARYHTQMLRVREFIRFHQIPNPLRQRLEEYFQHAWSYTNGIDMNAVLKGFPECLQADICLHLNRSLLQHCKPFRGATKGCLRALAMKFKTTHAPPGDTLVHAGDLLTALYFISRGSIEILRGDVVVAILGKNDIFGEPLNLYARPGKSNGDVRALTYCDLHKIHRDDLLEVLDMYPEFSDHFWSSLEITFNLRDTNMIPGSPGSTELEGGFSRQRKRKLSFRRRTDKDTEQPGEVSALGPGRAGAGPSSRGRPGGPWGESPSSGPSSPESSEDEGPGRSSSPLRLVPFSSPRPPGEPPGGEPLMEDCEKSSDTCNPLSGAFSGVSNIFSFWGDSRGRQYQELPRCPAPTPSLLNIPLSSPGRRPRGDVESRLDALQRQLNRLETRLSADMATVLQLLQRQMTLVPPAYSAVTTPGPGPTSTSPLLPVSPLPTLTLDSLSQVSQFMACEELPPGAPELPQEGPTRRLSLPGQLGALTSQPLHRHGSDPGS

## CCOC(=O)C1CCN(c2ncnc(Oc3cc(C(F)(F)F)nn3C)c2[N+](=O)[O-])CC1
[1]
  IC50: 0.084 µM

## CCS(=O)(=O)c1ccc(Nc2ncnc(N3CCC(c4nc(C(C)C)no4)CC3)c2[N+](=O)[O-])cc1
[2]
  EC50: 0.017 µM

## CCSc1ccc(Nc2ncnc(N3CCC(c4nc(C(C)C)no4)CC3)c2[N+](=O)[O-])cc1
[2]
  EC50: 0.11 µM

## CC(C)c1noc(C2CCN(c3ncnc(Nc4ccc(S(C)(=O)=O)cc4F)c3[N+](=O)[O-])CC2)n1
[2]
  EC50: 0.00068 µM
[3]
  Activity: 12 nM
[4]
  Activity: inactive
[5]
  AUC: 19800 ng·h/mL
[6]
  AUC: 263 ng·h/mL
[7]
  bioavailability: 12%
[8]
  Activity: 1.6 nM
[9]
  Activity: Active
[10]
  Activity: 0.4 nM
[11]
  Activity: Not Active
[12]
  Cmax: 126 ng/mL and 250 nM
[13]
  Cmax: 4980 ng/mL
[14]
  Tmax: 0.5 h
[15]
  Activity: 14 nM
[16]
  Activity: inactive
[17]
  Activity: inactive
[18]
  Activity: Active
[19]
  half-life: 3.4 h
[20]
  half-life: 1.1 h
[21]
  EC50: 0.0047 µM
[22]
  Tmax: 1 h

## CC[S+]([O-])c1ccc(Nc2ncnc(N3CCC(c4nc(C(C)C)no4)CC3)c2[N+](=O)[O-])cc1 (centres undefined)
[2]
  EC50: 0.0171 µM

## CCOC(=O)C1CCN(c2ncnc(Nc3ccc(S(C)(=O)=O)cc3)c2[N+](=O)[O-])CC1
[23]
  EC50: 1.2 µM

## CCCc1noc(C2CCN(c3ncnc(Nc4ccc(S(C)(=O)=O)cc4)c3[N+](=O)[O-])CC2)n1
[2]
  EC50: 0.43 µM

## CCOC(=O)C1CCN(c2ncnc(Oc3ccc(CCC(C)=O)cc3)c2[N+](=O)[O-])CC1
[23]
  EC50: 1.7 µM

## CS(=O)(=O)c1ccc(Nc2ncnc(N3CCC(c4nc(CC5CC5)no4)CC3)c2[N+](=O)[O-])cc1
[2]
  EC50: 0.16 µM

## CCOC(=O)C1CCN(c2ncnc(Nc3ccc(-n4cncn4)cc3)c2[N+](=O)[O-])CC1
[23]
  EC50: 0.4 µM

## CC(C)c1noc(C2CCN(c3ncnc(Nc4ccc(S(=O)(=O)C(C)C)cc4)c3[N+](=O)[O-])CC2)n1
[2]
  EC50: 0.0078 µM

## CS(=O)(=O)c1ccc(Nc2ncnc(N3CCC(c4nc(C5CC5)no4)CC3)c2[N+](=O)[O-])cc1
[2]
  EC50: 0.025 µM

## CCCS(=O)(=O)c1ccc(Nc2ncnc(N3CCC(c4nc(C(C)C)no4)CC3)c2[N+](=O)[O-])cc1
[2]
  EC50: 0.0047 µM

## CCc1noc(C2CCN(c3ncnc(Nc4ccc(S(C)(=O)=O)cc4)c3[N+](=O)[O-])CC2)n1
[2]
  EC50: 0.01 µM
